In article PMC5114172 (Journal of applied toxicology : JAT, 2016):

How the values were obtained:
MD-PBMCs = assay: IL-1β secretion; assay type: cell-based, human
monocyte-depleted PBMCs = assay: IL-1β secretion assay; assay type: cell-based, human; conditions: MD-PBMCs
How it was run: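 NK cells, MD-PBMCs, PBMCs or granulocytes (1.5 million/mL) or PBMC+granulocytes (0.75 million/mL each), per donor, exposed 24 h, 48 h or 6 days to 0.05–5 μM test compound diluted from DMSO stock, with DMSO controls. Supernatants kept at −70 °C. IL-1β by sandwich ELISA: HRP detection antibody, acid-stopped substrate, A450 against standards. Detection limit 3 pg/mL; triplicates; ANOVA then t test versus control, p<0.05.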

CCC[CH2][Sn][CH2]CCC [DBT, Dibutyltin]
Interleukin 1 beta secreted (MD-PBMCs; donor F240, 24 h, 0.05 μM DBT + Caspase-1 inhibitor II 50 μM): 337 ± 7 pg/mL | Interleukin 1 beta secreted (MD-PBMCs; donor F240, 24 h, 0.05 μM DBT + U0126 50 μM): 1840 ± 95 pg/mL | fold increase in IL-1β secretion (MD-PBMCs; donor F240, 24 h, 0.05 μM DBT, absence of MEK inhibitor): 1.6 fold | Interleukin 1 beta secreted (MD-PBMCs; donor F240, 24 h, 0.05 μM DBT, no inhibitor (CI experiment)): 757 ± 17 pg/mL | Interleukin 1 beta secreted (MD-PBMCs; donor F240, 24 h, 0.05 μM DBT, no inhibitor (U0126 experiment)): 772 ± 54 pg/mL | Interleukin 1 beta secreted (MD-PBMCs; donor F240, 24 h, 0.1 μM DBT + Caspase-1 inhibitor II 50 μM): 467 ± 12 pg/mL | Interleukin 1 beta secreted (MD-PBMCs; donor F240, 24 h, 0.1 μM DBT + U0126 50 μM): 1447 ± 142 pg/mL | fold increase in IL-1β secretion (MD-PBMCs; donor F240, 24 h, 0.1 μM DBT, absence of MEK inhibitor): 1.6 fold | Interleukin 1 beta secreted (MD-PBMCs; donor F240, 24 h, 0.1 μM DBT, no inhibitor (CI experiment)): 916 ± 67 pg/mL | Interleukin 1 beta secreted (MD-PBMCs; donor F240, 24 h, 0.1 μM DBT, no inhibitor (U0126 experiment)): 812 ± 109 pg/mL | fold increase in IL-1β secretion (MD-PBMCs; donor F240, 24 h, 0.05 and 0.1 μM DBT, U0126 50 μM present): no DBT-induced increases | Interleukin 1 beta secreted (MD-PBMCs; donor F242, 24 h, 0.05 μM DBT + Caspase-1 inhibitor II 50 μM): 495 ± 25 pg/mL | Interleukin 1 beta secreted (MD-PBMCs; donor F242, 24 h, 0.05 μM DBT + U0126 50 μM): 759 ± 10 pg/mL | Interleukin 1 beta secreted (MD-PBMCs; donor F242, 24 h, 0.05 μM DBT, no inhibitor (CI experiment)): 2752 ± 49 pg/mL | Interleukin 1 beta secreted (MD-PBMCs; donor F242, 24 h, 0.05 μM DBT, no inhibitor (U0126 experiment)): 2230 ± 89 pg/mL | Interleukin 1 beta secreted (MD-PBMCs; donor F242, 24 h, 0.1 μM DBT + Caspase-1 inhibitor II 50 μM): 354 ± 43 pg/mL | Interleukin 1 beta secreted (MD-PBMCs; donor F242, 24 h, 0.1 μM DBT + U0126 50 μM): 312 ± 27 pg/mL | Interleukin 1 beta secreted (MD-PBMCs; donor F242, 24 h, 0.1 μM DBT, no inhibitor (CI experiment)): 2874 ± 77 pg/mL | Interleukin 1 beta secreted (MD-PBMCs; donor F242, 24 h, 0.1 μM DBT, no inhibitor (U0126 experiment)): 2172 ± 25 pg/mL | Interleukin 1 beta secreted (MD-PBMCs; donor F244, 24 h, 0.05 μM DBT + BAY 11-7085): 1107 ± 14 pg/mL | Interleukin 1 beta secreted (MD-PBMCs; donor F244, 24 h, 0.05 μM DBT + Caspase-1 inhibitor II 50 μM): 334 ± 11 pg/mL | Interleukin 1 beta secreted (MD-PBMCs; donor F244, 24 h, 0.05 μM DBT + U0126 50 μM): 61 ± 23 pg/mL | fold increase in IL-1β secretion (MD-PBMCs; donor F244, 24 h, 0.05 μM DBT, BAY 11-7085 present): 1.3 fold | fold increase in IL-1β secretion (MD-PBMCs; donor F244, 24 h, 0.05 μM DBT, absence of NFκB inhibitor): 1.2 fold | Interleukin 1 beta secreted (MD-PBMCs; donor F244, 24 h, 0.05 μM DBT, no inhibitor (BAY experiment)): 947 ± 29 pg/mL | Interleukin 1 beta secreted (MD-PBMCs; donor F244, 24 h, 0.05 μM DBT, no inhibitor (CI experiment)): 1291 ± 34 pg/mL | Interleukin 1 beta secreted (MD-PBMCs; donor F244, 24 h, 0.05 μM DBT, no inhibitor (U0126 experiment)): 1764 ± 62 pg/mL | Interleukin 1 beta secreted (MD-PBMCs; donor F244, 24 h, 0.1 μM DBT + BAY 11-7085): 1067 ± 19 pg/mL | Interleukin 1 beta secreted (MD-PBMCs; donor F244, 24 h, 0.1 μM DBT + Caspase-1 inhibitor II 50 μM): 302 ± 3 pg/mL | Interleukin 1 beta secreted (MD-PBMCs; donor F244, 24 h, 0.1 μM DBT + U0126 50 μM): 143 ± 50 pg/mL | fold increase in IL-1β secretion (MD-PBMCs; donor F244, 24 h, 0.1 μM DBT, BAY 11-7085 present): 1.3 fold | fold increase in IL-1β secretion (MD-PBMCs; donor F244, 24 h, 0.1 μM DBT, absence of NFκB inhibitor): 1.3 fold | Interleukin 1 beta secreted (MD-PBMCs; donor F244, 24 h, 0.1 μM DBT, no inhibitor (BAY experiment)): 1029 ± 59 pg/mL | Interleukin 1 beta secreted (MD-PBMCs; donor F244, 24 h, 0.1 μM DBT, no inhibitor (CI experiment)): 1444 ± 43 pg/mL | Interleukin 1 beta secreted (MD-PBMCs; donor F244, 24 h, 0.1 μM DBT, no inhibitor (U0126 experiment)): 2001 ± 184 pg/mL | Interleukin 1 beta secreted (MD-PBMCs; donor F245, 24 h, 0.05 μM DBT + BAY 11-7085): 630 ± 60 pg/mL | Interleukin 1 beta secreted (MD-PBMCs; donor F245, 24 h, 0.05 μM DBT + Caspase-1 inhibitor II 50 μM): 216 ± 19 pg/mL | Interleukin 1 beta secreted (MD-PBMCs; donor F245, 24 h, 0.05 μM DBT + U0126 50 μM): 277 ± 8 pg/mL | fold increase in IL-1β secretion (MD-PBMCs; donor F245, 24 h, 0.05 μM DBT, Caspase-1 inhibitor II 50 μM present): 1.4 fold | fold increase in IL-1β secretion (MD-PBMCs; donor F245, 24 h, 0.05 μM DBT, absence of Caspase-1 inhibitor): 1.8 fold | Interleukin 1 beta secreted (MD-PBMCs; donor F245, 24 h, 0.05 μM DBT, no inhibitor (BAY experiment)): 883 ± 66 pg/mL | Interleukin 1 beta secreted (MD-PBMCs; donor F245, 24 h, 0.05 μM DBT, no inhibitor (CI experiment)): 1399 ± 20 pg/mL | Interleukin 1 beta secreted (MD-PBMCs; donor F245, 24 h, 0.05 μM DBT, no inhibitor (U0126 experiment)): 1174 ± 49 pg/mL | Interleukin 1 beta secreted (MD-PBMCs; donor F245, 24 h, 0.1 μM DBT + BAY 11-7085): 514 ± 80 pg/mL | Interleukin 1 beta secreted (MD-PBMCs; donor F245, 24 h, 0.1 μM DBT + Caspase-1 inhibitor II 50 μM): 163 ± 10 pg/mL | Interleukin 1 beta secreted (MD-PBMCs; donor F245, 24 h, 0.1 μM DBT + U0126 50 μM): 231 ± 14 pg/mL | fold increase in IL-1β secretion (MD-PBMCs; donor F245, 24 h, 0.1 μM DBT, Caspase-1 inhibitor II 50 μM present): no increase | fold increase in IL-1β secretion (MD-PBMCs; donor F245, 24 h, 0.1 μM DBT, absence of Caspase-1 inhibitor): 1.8 fold | Interleukin 1 beta secreted (MD-PBMCs; donor F245, 24 h, 0.1 μM DBT, no inhibitor (BAY experiment)): 1206 ± 91 pg/mL | Interleukin 1 beta secreted (MD-PBMCs; donor F245, 24 h, 0.1 μM DBT, no inhibitor (CI experiment)): 1375 ± 18 pg/mL | Interleukin 1 beta secreted (MD-PBMCs; donor F245, 24 h, 0.1 μM DBT, no inhibitor (U0126 experiment)): 1246 ± 65 pg/mL | Interleukin 1 beta secreted (MD-PBMCs; donor F247, 24 h, 0.05 μM DBT + SB202190): 1495 ± 134 pg/mL | fold increase in IL-1β secretion (MD-PBMCs; donor F247, 24 h, 0.05 μM DBT, absence of p38 inhibitor): 7.2 fold | Interleukin 1 beta secreted (MD-PBMCs; donor F247, 24 h, 0.05 μM DBT, no inhibitor (SB202190 experiment)): 1378 ± 246 pg/mL | Interleukin 1 beta secreted (MD-PBMCs; donor F247, 24 h, 0.1 μM DBT + SB202190): 1329 ± 99 pg/mL | fold increase in IL-1β secretion (MD-PBMCs; donor F247, 24 h, 0.1 μM DBT, absence of p38 inhibitor): 2.5 fold | Interleukin 1 beta secreted (MD-PBMCs; donor F247, 24 h, 0.1 μM DBT, no inhibitor (SB202190 experiment)): 477 ± 60 pg/mL | fold increase in IL-1β secretion (MD-PBMCs; donor F247, 24 h, 0.05 and 0.1 μM DBT, SB202190 present): no increases | Interleukin 1 beta secreted (MD-PBMCs; donor F254, 24 h, 0.05 μM DBT + Caspase-1 inhibitor II 50 μM): 41 ± 9 pg/mL | Interleukin 1 beta secreted (MD-PBMCs; donor F254, 24 h, 0.05 μM DBT, no inhibitor (CI experiment)): 521 ± 62 pg/mL | Interleukin 1 beta secreted (MD-PBMCs; donor F254, 24 h, 0.1 μM DBT + Caspase-1 inhibitor II 50 μM): 17 ± 16 pg/mL | Interleukin 1 beta secreted (MD-PBMCs; donor F254, 24 h, 0.1 μM DBT, no inhibitor (CI experiment)): 206 ± 2 pg/mL | Interleukin 1 beta secreted (MD-PBMCs; donor F262, 24 h, 0.05 μM DBT + SB202190): 146 ± 8 pg/mL | Interleukin 1 beta secreted (MD-PBMCs; donor F262, 24 h, 0.05 μM DBT, no inhibitor (SB202190 experiment)): 1100 ± 58 pg/mL | Interleukin 1 beta secreted (MD-PBMCs; donor F262, 24 h, 0.1 μM DBT + SB202190): 134 ± 183 pg/mL | Interleukin 1 beta secreted (MD-PBMCs; donor F262, 24 h, 0.1 μM DBT, no inhibitor (SB202190 experiment)): 1021 ± 61 pg/mL | Interleukin 1 beta secreted (MD-PBMCs; donor F333, 24 h, 0.05 μM DBT + BAY 11-7085): 2518 ± 60 pg/mL | Interleukin 1 beta secreted (MD-PBMCs; donor F333, 24 h, 0.05 μM DBT, no inhibitor (BAY experiment)): 3995 ± 161 pg/mL | Interleukin 1 beta secreted (MD-PBMCs; donor F333, 24 h, 0.1 μM DBT + BAY 11-7085): 1960 ± 102 pg/mL | Interleukin 1 beta secreted (MD-PBMCs; donor F333, 24 h, 0.1 μM DBT, no inhibitor (BAY experiment)): 2755 ± 84 pg/mL | Interleukin 1 beta secreted (MD-PBMCs; donor F334, 24 h, 0.05 μM DBT + BAY 11-7085): 1035 ± 19 pg/mL | Interleukin 1 beta secreted (MD-PBMCs; donor F334, 24 h, 0.05 μM DBT, no inhibitor (BAY experiment)): 2281 ± 53 pg/mL | Interleukin 1 beta secreted (MD-PBMCs; donor F334, 24 h, 0.1 μM DBT + BAY 11-7085): 702 ± 82 pg/mL | Interleukin 1 beta secreted (MD-PBMCs; donor F334, 24 h, 0.1 μM DBT, no inhibitor (BAY experiment)): 1468 ± 94 pg/mL | Interleukin 1 beta secreted (MD-PBMCs; donor F372, 24 h, 0.05 μM DBT + SB202190): 348 ± 198 pg/mL | Interleukin 1 beta secreted (MD-PBMCs; donor F372, 24 h, 0.05 μM DBT, no inhibitor (SB202190 experiment)): 2388 ± 322 pg/mL | Interleukin 1 beta secreted (MD-PBMCs; donor F372, 24 h, 0.1 μM DBT + SB202190): 70 ± 14 pg/mL | Interleukin 1 beta secreted (MD-PBMCs; donor F372, 24 h, 0.1 μM DBT, no inhibitor (SB202190 experiment)): 1985 ± 53 pg/mL | Interleukin 1 beta secreted (MD-PBMCs; donor F385, 24 h, 0.05 μM DBT + SB202190): 65 ± 24 pg/mL | Interleukin 1 beta secreted (MD-PBMCs; donor F385, 24 h, 0.05 μM DBT, no inhibitor (SB202190 experiment)): 1863 ± 83 pg/mL | Interleukin 1 beta secreted (MD-PBMCs; donor F385, 24 h, 0.1 μM DBT, no inhibitor (SB202190 experiment)): 1126 ± 29 pg/mL | average of the maximum fold increase in IL-β secretion (monocyte-depleted PBMCs; 24 h, across donors): 2.0 fold | Interleukin 1 beta secreted (monocyte-depleted PBMCs; donor F142, 24 h, 0.05 μM DBT): 11284 ± 763 pg/mL | fold increase in IL-1β secretion (monocyte-depleted PBMCs; donor F142, 24 h, 0.05 μM DBT): 1.5 fold
